Most compounds without a hit are left out; they make up all but 1.4% or so of the library.
ZTA DNA inh: ZTA (EBV) inhibition in EBNA-1 counter-screen; inhibition, % at 11 µM; ZTA-DNA binding, fluorescence polarization; P03206; AID 2234; hit rate 0.15% among 320,000; in the data active = inhibition above about 33%
Target sequence (P03206 whole entry, looked up): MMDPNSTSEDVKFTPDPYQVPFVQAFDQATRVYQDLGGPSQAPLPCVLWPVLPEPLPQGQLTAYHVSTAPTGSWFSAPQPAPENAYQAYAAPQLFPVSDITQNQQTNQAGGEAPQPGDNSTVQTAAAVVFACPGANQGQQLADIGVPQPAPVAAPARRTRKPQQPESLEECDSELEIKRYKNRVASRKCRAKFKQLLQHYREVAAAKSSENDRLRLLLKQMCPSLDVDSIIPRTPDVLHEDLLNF
core dimer inh: HCV core protein dimerization inhibition. TR-FRET GST/Flag-core106 dimerization, 1536-well. inhibition, % at 5 µM. hit rate 0.33% among 300,000;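 active = inhibition above the mean of all tested compounds plus 3 SD, set per screening campaign, cut at about 45% in these data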
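test system = GST/Flag-tagged HCV core106 proteins | probe or stimulus = Eu donor and XL665 acceptor anti-tag antibodies | times = compound-protein-antibody incubation 4 h at 22.5 °C | signal = TR-FRET, excitation 340 nm, emission 617 and 671 nm | measure = percent inhibition of core106 dimerization signal | controls = wells lacking GST-core106 and wells with excess unlabelled core106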
SUMO HTRF inh: SUMOylation inhibition; HTRF SUMOylation assay, SAE1/SAE2 + UBC9, in vitro; inhibition, % at 35 µM; hit rate 0.36% among 290,000; in the data active = inhibition above about 50%, passing the limit was not always enough; inconclusive = no clear call, values can overlap the other calls
Target sequence (P63279 whole entry, looked up): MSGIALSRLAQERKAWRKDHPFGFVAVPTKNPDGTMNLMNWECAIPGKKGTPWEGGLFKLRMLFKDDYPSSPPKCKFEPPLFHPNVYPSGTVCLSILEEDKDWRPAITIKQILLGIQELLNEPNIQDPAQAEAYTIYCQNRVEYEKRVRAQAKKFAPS
EBNA-1 inhibitor: blocks EBNA-1 binding to DNA; EBNA-1 DNA binding, fluorescence polarization; hit rate 0.34% among 300,000; inhibition, % at 14.8 µM; in the data active = inhibition above about 28%
HCV NS3 hel inh: HCV NS3 helicase inhibition | NS3 helicase DNA unwinding, Cy5 molecular beacon fluorescence | inhibition, % at 10.9 µM | hit rate 0.56% among 290,000 | AID 1800;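 active = inhibition above the mean of all tested compounds plus 3 SD, set per campaign, cut at about 35% in these data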;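 also: 0% = DMSO wells and 100% = thioflavine S control wells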
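System: NS3 helicase fragment of HCV / Schedule: 1 h at 25 °C / Control set: DMSO alone as 0% and 110 µM thioflavine S as 100% / Reagent: Cy5/quencher beacon DNA duplex and ATP to start / Technique: Cy5 fluorescence / Replication: singlicate / Evaluation: % inhibition of end-to-start signal ratio versus controls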
EBNA-1 inh conf: EBNA-1 (EBV) inhibition, confirmation. inhibition, % at 14.8 µM. Recombinant EBNA-1 DBD, Cy5-DNA fluorescence polarization. shares compounds with EBNA-1 inhibitor. hit rate 35% among 830;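 active = mean inhibition across replicates above a set limit taken from the earlier primary screen, cut at about 28% in these data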;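 also: plate controls were EBNA-1 protein with DMSO for no effect and wells lacking EBNA-1 for full effect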
ZTA DNA inh trip: blocks Epstein-Barr virus ZTA in triplicate, EBNA-1 counter-screen; inhibition, % at 11.1 µM; 830 tested, under 10 active; shares compounds with EBNA-1 inhibitor; Zta-ZRE DNA binding, Cy5 fluorescence polarization;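 active = mean inhibition over triplicates above a set limit taken from the primary EBNA-1 screen, cut at about 37% in these data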;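 also: purified full length Zta protein with Cy5 labeled ZRE DNA probe; 0% = Zta with DMSO and 100% = wells lacking Zta protein; inhibitors lower polarization by freeing the labeled DNA probe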
Zta DNA confirm: confirmation of Epstein-Barr virus ZTA DNA binding inhibitors; shares compounds with ZTA DNA inh; Zta-ZRE DNA binding, fluorescence polarization; inhibition, % at 11.1 µM; hit rate 30% among 320; AID 2361;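 active = mean inhibition across triplicate runs above the hit threshold derived for the original primary screen, cut at about 33% in these data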;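 also: 0% = Zta with DMSO and 100% = wells lacking Zta protein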
EBNA-1 counter: blocks EBNA-1 DNA binding in ZTA counter-screen; 320 tested, under 10 active; inhibition, % at 14.8 µM; shares compounds with ZTA DNA inh; fluorescence polarization; call rule not given here
The depositor's hits bear a star; ? = inconclusive; nt = no result shown.

SMILES | ZTA DNA inh | core dimer inh | SUMO HTRF inh | EBNA-1 inhibitor | HCV NS3 hel inh | Zta DNA confirm | EBNA-1 counter | others
Cc1ccc(S(=O)(=O)N2CCN(C(=O)[C@H](Cc3ccccc3)NC(=O)c3ccco3)CC2)cc1C | 2.8 | nt | nt | nt | nt | nt | nt
CSc1ccccc1C(=O)N1CCN(S(=O)(=O)c2sc(C(=O)O)c(C)c2C(=O)O)CC1 | 1.4 | nt | nt | nt | nt | nt | nt
c1ccc(-n2ncc3c(N4CCN(c5ccccn5)CC4)nc(N4CCCCCC4)nc32)cc1 | 40.1* | -0.3 | 20.7 | 6.4 | 21.6 | 0.8 | -5.4
CC(=O)Nc1ccc(NC(=O)c2ccc(NS(=O)(=O)c3cccc4cccnc34)cc2)cc1 | 5.4 | 18.7 | 13.2 | 39.3* | -8.1 | nt | nt | EBNA-1 inh conf=17.6;ZTA DNA inh trip=6.2
CC(C)=CCc1c2c(c3occ(-c4ccc(O)cc4)c(=O)c3c1O)C=CC(C)(C)O2 | 35.4* | 4.6 | -16.5 | 1.7 | 17.7 | 9.3 | 1.6
O=C(NCc1cnn(-c2ccc(F)cc2)c1)C1CCC(=O)N(C2CC2)C1 (stereo not drawn) | nt | nt | -0.1 | nt | 0.0 | nt | nt
COc1ccc(C([O-])=Nc2ccc[n+](-c3nc4ccccc4nc3NS(=O)(=O)c3ccccc3)c2)cc1 | 1.3 | 18.6 | 11.0 | 28.8* | -20.5 | nt | nt | EBNA-1 inh conf=0.4;ZTA DNA inh trip=-6.5
CCc1ccc(C(C)NC(=O)c2ccncc2)cc1 (stereo not drawn) | 114.2* | -2.9 | 7.7 | -6.4 | -3.2 | -7.3 | 5.2
Cc1ccc2nc(-c3ccc(SCC(=O)Nc4nc(C)cs4)nc3)[nH]c2c1 | 48.4* | -4.0 | 0.0 | 10.4 | 1.9 | -0.7 | 22.9
O=[N+]([O-])c1ccccc1S(=O)(=O)Nc1ccc(-c2ccc3nncn3n2)cc1 | -15.7 | -2.5 | nt | -2.9 | nt | nt | nt
Cc1ccc(OCCC(=O)OCC(=O)Nc2ccc(C)cc2Cl)cc1 | -6.7 | -7.7 | nt | -11.4 | nt | nt | nt
O=C(/C=C/c1cccs1)Nc1ccncc1 | -2.4 | -4.7 | 16.4 | 0.4 | -20.4 | nt | nt
Cn1nnnc1Sc1ncnc2scc(-c3cccs3)c12 | 4.2 | nt | nt | nt | nt | nt | nt
Cn1nnnc1Sc1ncnc2scc(-c3cc4ccccc4o3)c12 | 37.7* | nt | nt | nt | nt | 30.1 | -9.0
Cc1cc(C)c(N(CC(=O)NCc2ccccc2)C(=O)c2csnn2)c(C)c1 | -5.8 | -19.8 | 0.3 | 2.7 | 2.8 | nt | nt
N#CCC(=N)N1CCN(c2ccccc2)CC1 | 2.0 | 3.4 | -7.4 | 3.9 | 8.1 | nt | nt
O=C1c2cccc3cccc(c23)C(=O)N1CC1CCCO1 (stereo not drawn) | 16.0 | -1.4 | 0.1 | -3.4 | -0.8 | nt | nt
CCOc1cc(C2NC(=O)NC(C)=C2C(=O)OCC2CCCCC2)ccc1O (stereo not drawn) | -9.2 | 9.0 | -10.5 | -5.8 | -14.7 | nt | nt
N#C/C(=C(/O)CN1CCOCC1)c1nc(-c2ccccc2)cs1 | -4.3 | -1.2 | -4.8 | 12.2 | 6.0 | nt | nt
O=C(NCCC1=CCCCC1)C1CCC(CNc2nc(=S)[nH]c3ccccc23)CC1 (stereo not drawn) | 8.4 | 9.5 | 47.1 | 31.7* | 9.1 | nt | nt | EBNA-1 inh conf=24.1;ZTA DNA inh trip=-3.7
COc1ccc(C(=O)N/N=C/c2ccc(OC)c(COc3ccc(F)cc3)c2)cc1 | -5.9 | 10.2 | 12.2 | -2.4 | -9.5 | nt | nt
COc1cc(CC(=O)Nc2sc3c(c2C(N)=O)CCCC3)cc(OC)c1OC | 4.5 | 3.1 | -0.9 | 48.6* | -2.8 | nt | nt | EBNA-1 inh conf=23.3;ZTA DNA inh trip=16.7
CC(C)(C)C(=O)/C(C#N)=C/c1cccs1 | -8.0 | -2.5 | 4.4 | 1.6 | 1.0 | nt | nt
COc1ccccc1/C=N/OCc1cc(C(C)=O)ccc1OC | -6.0 | 0.5 | -4.8 | -7.5 | -14.3 | nt | nt
O=C(Nc1cccc2ccccc12)NC1CCCCC1O (stereo not drawn) | 57.6* | -16.8 | nt | -1.9 | nt | -4.7 | -6.1
SMILES | ZTA DNA inh | core dimer inh | SUMO HTRF inh | EBNA-1 inhibitor | HCV NS3 hel inh | Zta DNA confirm | EBNA-1 counter | others
O=C(Nc1ccc(-c2nc3ccc(NC(=O)c4cccs4)cc3[nH]2)cc1)c1cccs1 | 55.3* | -3.4 | 55.7* | -12.1 | 18.0 | 43.0* | 3.9
COc1cccc(-c2nc(CS(=O)(=O)CC(=O)NCCN3CCOCC3)c(C)o2)c1 | -12.2 | 10.8 | 16.7 | -2.7 | -7.6 | nt | nt
CC1=CN2C(=N)/C(=C/c3ccco3)C(=O)N=C2S1 | -7.6 | -14.4 | 2.8 | -11.4 | 5.8 | nt | nt
NC(=O)c1ccc(NC(=O)CSc2nnc(-c3ccc4c(c3)OCO4)o2)cc1 | 34.5* | nt | nt | nt | nt | 18.0 | 5.6
N#Cc1nc(/C=C/c2ccccc2)oc1NCCCN1CCOCC1 | 33.1* | 4.7 | 49.2 | 4.2 | -31.3 | 3.2 | 0.5
Cc1ccc(S(=O)(=O)N(C)C)cc1NC(=O)CN1C(=O)NC(Cc2ccccc2)C1=O (stereo not drawn) | 5.1 | -2.7 | nt | 6.8 | nt | nt | nt
CC(C)(C)c1ccc(C(=O)CC(Sc2ccc(Cl)cc2)C(=O)O)cc1 (stereo not drawn) | 1.4 | 5.5 | 33.2 | 2.3 | 15.6 | nt | nt
CCOc1ccc(-n2c(C)cc(C(=O)NS(=O)(=O)c3ccc(C)cc3)c2C)cc1 | -0.2 | 5.3 | -2.4 | -7.7 | 5.9 | nt | nt
O=C(CSc1n[nH]c(-c2ccccc2F)n1)Nc1cc(F)ccc1F | -9.2 | nt | nt | nt | nt | nt | nt
Cc1ccccc1N(C(=O)c1snc(C(N)=O)c1N)C(C(=O)NCC1CCCO1)c1ccc(N(C)C)cc1 (stereo not drawn) | 5.7 | 4.0 | -9.7 | 27.6* | -11.7 | nt | nt | EBNA-1 inh conf=122.9*;ZTA DNA inh trip=9.8
CCCOc1ccc(-c2csc3ncn(Cc4ccc(C(=O)O)cc4)c(=O)c23)cc1 | 42.8* | 14.8 | 6.2 | 12.2 | 17.8 | 4.8 | 3.9
CCOC(=O)c1ccc(N2C(=O)c3n[nH]c(C)c3C2c2cccnc2)cc1 (stereo not drawn) | -3.3 | -0.8 | -3.4 | -4.0 | 9.0 | nt | nt
Cc1ccc(S(=O)(=O)/N=C2\C=C(Nc3cccc(C(=O)O)c3)C(=O)c3ccccc32)cc1 | 33.3* | -5.5 | ? | 1.6 | -11.3 | 35.5* | -14.5
